Key:
[1] = Inhibition of Plasmodium vivax recombinant N-myristoyltransferase using human pp60Src92-16 amino acids) as substrate; conditions: for Ki: read-out: Ki(app)
In short: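 Recombinant P. vivax NMT in a 96-well fluorogenic NMT assay. Values are reported as apparent Ki, mean ± SD from duplicates.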

[2] = target: T1, Glycylpeptide N-tetradecanoyltransferase 1 (Homo sapiens, UniProt P30419); test: Inhibition of human N-myristoyltransferase 1 using human pp60Src92-16 amino acids) as substrate; conditions: read-out: Ki(app)
T1 sequence (P30419 whole entry): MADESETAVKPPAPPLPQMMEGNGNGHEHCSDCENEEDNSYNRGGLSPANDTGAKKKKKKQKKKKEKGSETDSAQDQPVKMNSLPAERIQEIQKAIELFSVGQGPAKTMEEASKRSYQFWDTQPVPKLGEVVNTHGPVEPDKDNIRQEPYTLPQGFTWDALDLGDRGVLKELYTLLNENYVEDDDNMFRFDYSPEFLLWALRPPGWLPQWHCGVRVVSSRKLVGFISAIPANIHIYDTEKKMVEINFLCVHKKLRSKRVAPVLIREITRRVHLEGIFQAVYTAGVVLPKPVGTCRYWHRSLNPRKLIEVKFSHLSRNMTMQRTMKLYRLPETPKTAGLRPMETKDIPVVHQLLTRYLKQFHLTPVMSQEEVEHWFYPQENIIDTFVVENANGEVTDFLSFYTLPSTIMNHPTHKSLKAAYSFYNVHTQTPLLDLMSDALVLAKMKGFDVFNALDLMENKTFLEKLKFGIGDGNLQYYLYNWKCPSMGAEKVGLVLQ

[3] = target: T2, Glycylpeptide N-tetradecanoyltransferase 2 (Homo sapiens, UniProt O60551); test: Inhibition of human N-myristoyltransferase 2 using human pp60Src92-16 amino acids) as substrate; conditions: read-out: Ki(app)
T2 sequence (O60551 whole entry): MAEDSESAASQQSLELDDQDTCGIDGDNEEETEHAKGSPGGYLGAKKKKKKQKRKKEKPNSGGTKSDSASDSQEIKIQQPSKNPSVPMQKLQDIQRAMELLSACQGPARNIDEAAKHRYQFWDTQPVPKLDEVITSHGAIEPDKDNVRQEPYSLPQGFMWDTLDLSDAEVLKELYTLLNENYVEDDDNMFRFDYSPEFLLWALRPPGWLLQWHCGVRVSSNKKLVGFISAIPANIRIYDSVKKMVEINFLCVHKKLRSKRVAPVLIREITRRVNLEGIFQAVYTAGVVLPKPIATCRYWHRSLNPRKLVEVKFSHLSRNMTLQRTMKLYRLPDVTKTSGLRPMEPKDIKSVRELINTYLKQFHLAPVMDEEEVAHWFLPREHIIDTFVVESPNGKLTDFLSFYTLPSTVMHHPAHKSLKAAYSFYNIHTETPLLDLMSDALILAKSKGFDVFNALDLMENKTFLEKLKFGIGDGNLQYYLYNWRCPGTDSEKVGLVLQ
In short: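 Recombinant human NMT2 was tested in a fluorogenic plate assay adapted from a published NMT method. Apparent Ki values are the mean ± SD of duplicates.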

Row | IC50 [1] [µM] | SMILES | Ki [1] [µM] | Ki [2] [µM] | Ki [3] [µM]
1 |  | CCCCc1c(C)nc2ccccc2c1SCCC#N | 2.46 | > 100 | > 100
2 |  | CCCCc1c(C)nc2ccc(Br)cc2c1SCCC#N | 21.6 | > 100 | > 100
3 |  | CCCCc1c(C)nc2ccc(OC)cc2c1SCCC#N |  |  | 11.4
4 | 26.4 | COc1ccc(CNc2sc3c(c2C#N)CC(C)(C)OC3)cc1 |  |  | 
5 | 11.4 | CCc1ccc2c(c1)S(=O)(=O)C(C(F)(F)F)CO2 (stereo not drawn) |  |  | 
6 | 26.3 | CCN(CC)Cc1c(O)ccc2ccccc12 |  |  | 
7 |  | CCc1c(C)nc2ccc(OC)cc2c1SCCC#N | 3.23 |  | 23.2
8 |  | COc1ccc2nc(C)cc(SCCC#N)c2c1 | > 100 | > 100 | > 100
9 |  | CCOC(=O)c1cnc2ccc(OC)cc2c1SCCC#N | 4.74 |  | 
10 |  | CCOC(=O)c1cnc2ccccc2c1SCCC#N | 24.4 | > 100 | > 100
11 |  | CCOC(=O)c1c(C)nc2ccccc2c1SCCC#N | 24.4 |  | 41.5
12 |  | CCOC(=O)c1c(CC)nc2ccccc2c1SCCC#N | 60.6 | 47.9 | 94.2
13 |  | CCCc1nc2ccccc2c(SCCC#N)c1C(=O)OCC | > 100 | > 100 | > 100
14 |  | C#CCCSc1c(CCCC)c(C)nc2ccc(OC)cc12 | 11.6 | > 100 | > 100
15 |  | CCCCc1c(C)nc2ccc(OC)cc2c1SCCCC#N | 35.2 | 47.6 | 46.1
16 |  | CCCCc1c(C)nc2ccc(OC)cc2c1SCC#N | > 100 |  | 
17 |  | CCCCc1c(C)nc2ccc(OC)cc2c1SCCCO | 17.4 | > 100 | > 100
18 |  | CCCCc1c(C)nc2ccc(OC)cc2c1SCCc1ccccc1 | > 100 |  | 
19 |  | CCOC(=O)c1c(C)nc2ccccc2c1NCC#N | > 100 |  | 
20 |  | CCOC(=O)c1cnc2ccc(F)cc2c1SCCC#N | 7.77 |  | 37.5
21 |  | CCOC(=O)c1cnc2ccc(C)cc2c1SCCC#N | 6.97 |  | > 100
22 |  | CCOC(=O)c1cnc2ccc(Cl)cc2c1SCCC#N | 10.4 | > 100 | > 100
23 |  | CCOC(=O)c1cnc2ccc(C(C)=O)cc2c1SCCC#N | > 100 |  | 
24 |  | CCOC(=O)c1cnc2ccc(C(C)O)cc2c1SCCC#N (stereo not drawn) | > 100 |  | 

From ChEMBL document CHEMBL2034847, “Discovery of Plasmodium vivax N-myristoyltransferase inhibitors: screening, synthesis, and structural characterization of their binding mode” (J Med Chem, 2012)
